The list is not random: actives were taken first. Their share in the collection is about 1.1%.
Furin inh – blocks human furin protease activity. 220,000 tested, 0.061% active. purified furin, fluorogenic substrate cleavage. P09958. AID 463115. inhibition, % at 20 µM or 30 µM; in the data active = inhibition above about 25%
Thrombin inh – blocks human thrombin protease activity; AID 1046; alpha-thrombin, Boc-VPR-AMC fluorogenic substrate cleavage; 220,000 tested, 0.26% active; inhibition, % at 5 µM;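 active = inhibition at or above 40%; inactive = inhibition below 40%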;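 note: 0% = enzyme with no compound and 100% = wells without enzyme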
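System – human alpha-thrombin protein · Reagent – Boc-VPR-AMC substrate, 15 µM final · Compound – 5 µM single dose in 0.2% DMSO · Schedule – reaction at room temperature · Technique – AMC fluorescence at 355 nm excitation and 460 nm emission · Read-out basis – % inhibition relative to enzyme controls and enzyme-free blanks · Control set – no-compound enzyme wells and no-enzyme blanks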
FXIa inh – blocks human coagulation factor XIa protease activity | P03951 | purified FXIa, Boc-Glu-Ala-Arg-AMC fluorogenic substrate | inhibition, % at 5 µM | 220,000 tested, 0.14% active | AID 798;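 active = inhibition of at least 40%; inactive = inhibition below 40%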;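 note: fluorescence of freed AMC excited at 355 nm; 0% = enzyme without compound and 100% = no enzyme blank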
Target sequence (P03951 19-387 limits assumed): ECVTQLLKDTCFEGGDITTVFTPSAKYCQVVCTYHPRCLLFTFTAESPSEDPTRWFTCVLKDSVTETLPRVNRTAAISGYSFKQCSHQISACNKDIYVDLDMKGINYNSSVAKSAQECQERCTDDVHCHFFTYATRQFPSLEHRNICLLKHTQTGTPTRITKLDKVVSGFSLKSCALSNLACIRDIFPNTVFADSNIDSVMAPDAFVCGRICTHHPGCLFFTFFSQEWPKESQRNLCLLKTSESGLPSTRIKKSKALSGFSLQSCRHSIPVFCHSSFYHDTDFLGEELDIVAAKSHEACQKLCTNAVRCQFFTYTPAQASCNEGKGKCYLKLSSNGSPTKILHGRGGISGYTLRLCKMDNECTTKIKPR
Target sequence (P03951 388-625 limits assumed): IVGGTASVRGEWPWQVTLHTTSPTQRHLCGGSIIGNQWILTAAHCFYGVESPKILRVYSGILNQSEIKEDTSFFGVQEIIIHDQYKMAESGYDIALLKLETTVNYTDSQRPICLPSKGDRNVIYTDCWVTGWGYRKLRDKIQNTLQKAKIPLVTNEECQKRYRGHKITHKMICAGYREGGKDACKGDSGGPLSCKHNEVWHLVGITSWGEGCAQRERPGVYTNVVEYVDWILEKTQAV
FXIIa inh – inhibitors of human coagulation factor XIIa. P00748. purified FXIIa, Boc-QGR-AMC fluorogenic substrate, 2 h. inhibition, % at 5 µM. 220,000 tested, 0.3% active. AID 800; in the data active = inhibition above about 40%;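 note: 0% = enzyme with no compound and 100% = blank without enzyme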
hK5 inh – inhibitors of human kallikrein 5; recombinant hK5, fluorogenic AMC substrate cleavage; inhibition, % at 5 µM; 210,000 tested, 0.59% active; AID 873;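 active = inhibition of 40% or more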;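 note: 0% = enzyme controls without compound and 100% = no-enzyme blanks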
Numbers without * were called inactive; . = no result given.

SMILES	Furin inh	Thrombin inh	FXIa inh	FXIIa inh	hK5 inh
Cn1c(C(=O)N2CCCC2)cc2c(=O)n(C)c3ccccc3c21	-15	0	4	17	-1
CC(=O)n1nc(-c2cccnc2)nc1NCc1cccs1	-9	.	1	8	2
Cc1ccc(S(=O)(=O)NC(CC(=O)NCc2ccco2)c2ccco2)cc1 (stereo not given)	-13	7	-13	-2	-30
CCOc1ccc(Cn2ccnc2)cc1[N+](=O)[O-]	-10	14	10	15	115*
N#Cc1c[nH]n2c(=O)c3c(nc12)CCCC3	-12	1	-1	-1	70*
CCCCCC(=O)N(CN1C(=O)CCC1=O)c1ccccc1	32*	0	6	5	-11
C#CCNc1cc(C)nc2ncnn12	-26	104*	7	15	39
COCCn1cc(C(=O)c2ccccc2OCC(=O)Nc2cc(C)on2)cc(C#N)c1=O	-6	24	6	4	42*
CCCCCCOc1ccc(/C(N)=N/O)cc1	-23	4	1	9	1
Cc1cc(Cl)c(S(=O)(=O)N2CCCC2)cc1OCC(N)=O	-32	-2	3	12	.
O=C(CSc1nc2ccccc2c(=O)n1-c1ccccc1Cl)Nc1cccc(S(=O)(=O)N2CCOCC2)c1	-22	-3	6	14	-7
Cc1cc(C)c(C)c(S(=O)(=O)ON2C(=O)c3ccccc3C2=O)c1C	-27	18	72*	53*	12
Nn1c(Cc2cccc3ccccc23)nnc1SCCOc1ccc(F)cc1	-5	28	21	41*	27
Cc1nn(C(C)C(=O)NCCCc2ccccc2)c(=O)c2cc3occc3n12 (stereo not given)	-16	-2	16	16	-9
COCC(=O)n1nc(-c2ccc(C)cc2)nc1NCc1ccc(F)cc1	-21	79*	-6	-6	-17
Cc1ccc2c(c1)N(Cc1ccncc1)C(=O)C(C)O2 (stereo not given)	-5	-6	2	0	-25
COc1ccc(S(=O)(=O)NCCC(=O)NCc2ccc(F)cc2)cc1	29*	-1	-5	-2	-14
Cc1cccc(NC(=O)CSc2nc(N)c(NC(=O)c3cccs3)c(=O)[nH]2)c1C	-1	3	5	10	-7
O=C(CCSc1ccccc1)N1CCOCC1	-10	-2	10	12	1
CC1(C)N=c2ccc([N+](=O)[O-])c(N)c2=[N+]1[O-]	10	20	40*	24	22
COC(=O)CCC(=O)Nc1nnc(C(F)(F)F)s1	-20	1	-1	14	-2
COC(=O)c1ccccc1NC(=O)C1CCCO1 (stereo not given)	-22	2	5	8	-11
c1ccc(-n2nnnc2Cc2nnnn2-c2ccccc2)cc1	-10	2	25	30	73*
CCN(CC)S(=O)(=O)c1ccc(Cl)c(C(=O)Oc2cccnc2)c1	-10	-9	-6	6	-21
CCOC(=O)CNC(=O)Cn1cnc2c(nnn2-c2ccc(F)cc2)c1=O	-22	22	12	32	45*
SMILES	Furin inh	Thrombin inh	FXIa inh	FXIIa inh	hK5 inh
CN1CCN(C(=O)c2ccc(C(C)(C)C)cc2)CC1	-21	2	-1	14	-8
Cc1c(O)ccc(/C=N/Nc2nc(-c3cccnc3)nc3ccccc23)c1O	-20	1	0	5	3
CC(=O)OCC1(C)CN(c2ccccc2)N(C(C)=O)C1=O (stereo not given)	-18	-3	0	11	12
COC(=O)/C(C#N)=C\c1c(OC)[nH]c2ccccc12	-7	1	6	11	6
CC1(C)CC(=O)C([N+](=O)[O-])=C(NCCCO)C1	-2	-4	3	10	-5
Clc1ccccc1Cn1nnc2c(NCCN3CCOCC3)ncnc21	-18	26	47*	11	23
NC(=O)C1(N2CCCCC2)CCN(Cc2ccc(F)cc2)CC1	-16	23	0	11	49*
CCNC(=O)C1CCCN1S(=O)(=O)c1ccc(OC)cc1 (stereo not given)	-18	-6	-11	-9	-2
CCN(CC)S(=O)(=O)c1ccc2c(c1)c(=O)c(C(=O)NCCCN(C)c1ccccc1)cn2C	-13	-1	-1	9	2
COc1ccc(/C=c2\s/c(=C\C(=O)C(C)(C)C)[nH]c2=O)cc1O	9	1	5	10	6
